The text below walks through data of ChEMBL document CHEMBL4020830, “Design, Synthesis, and Evaluation of a Novel Series of Indole Sulfonamide Peroxisome Proliferator Activated Receptor (PPAR) α/γ/δ Triple Activators: Discovery of Lanifibranor, a New Antifibrotic Clinical Candidate” (J Med Chem, 2018).

The subject of series [1] is Mus musculus. Kind of series: Antidiabetic activity in C57BL/Ks mouse model of diabetic dyslipidemia assessed as decrease in plasma glucose level at 10 mg/kg, po qd administered via gavage for 10 days measured 4 hrs post last dose. In kind it is functional, organism-based. Summed up: (§1)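 Homozygous male C57BL/Ks-db (db/db) mice were gavaged once daily at 10 or 30 mg/kg, for 5 or 10 days. Retro-orbital blood was drawn before treatment and 4 h after the last gavage. Glucose and triglycerides were measured in serum. Results are expressed as % variation on the final day versus the control group. Analysis was one-way ANOVA with Dunnett's test.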

The test system of series [2] is Mus musculus. Kind of series: Antidiabetic activity in C57BL/Ks mouse model of diabetic dyslipidemia assessed as decrease in plasma glucose level at 30 mg/kg, po qd administered via gavage for 10 days measured 4 hrs post last dose. In kind it is functional, organism-based. In outline: as §1
The target of series [3] is T1, Peroxisome proliferator-activated receptor gamma (Homo sapiens, UniProt P37231).
T1 sequence (P37231 whole entry): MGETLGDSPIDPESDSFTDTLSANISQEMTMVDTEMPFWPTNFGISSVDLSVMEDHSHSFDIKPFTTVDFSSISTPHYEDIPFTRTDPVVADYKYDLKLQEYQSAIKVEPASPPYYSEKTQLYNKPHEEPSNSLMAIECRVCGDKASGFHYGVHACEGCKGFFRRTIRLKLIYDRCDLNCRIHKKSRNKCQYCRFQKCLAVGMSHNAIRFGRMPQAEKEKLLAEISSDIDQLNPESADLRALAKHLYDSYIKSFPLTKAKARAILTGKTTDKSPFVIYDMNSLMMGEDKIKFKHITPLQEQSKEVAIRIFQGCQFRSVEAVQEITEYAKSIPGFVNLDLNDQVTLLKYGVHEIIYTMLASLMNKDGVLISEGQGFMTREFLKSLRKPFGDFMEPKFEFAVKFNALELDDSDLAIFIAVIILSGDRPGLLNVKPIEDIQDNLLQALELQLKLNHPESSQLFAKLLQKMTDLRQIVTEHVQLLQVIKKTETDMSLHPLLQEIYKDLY

Series [4] has as its target T2, Peroxisome proliferator-activated receptor gamma (Mus musculus, UniProt P37238).
T2 sequence (P37238 whole entry): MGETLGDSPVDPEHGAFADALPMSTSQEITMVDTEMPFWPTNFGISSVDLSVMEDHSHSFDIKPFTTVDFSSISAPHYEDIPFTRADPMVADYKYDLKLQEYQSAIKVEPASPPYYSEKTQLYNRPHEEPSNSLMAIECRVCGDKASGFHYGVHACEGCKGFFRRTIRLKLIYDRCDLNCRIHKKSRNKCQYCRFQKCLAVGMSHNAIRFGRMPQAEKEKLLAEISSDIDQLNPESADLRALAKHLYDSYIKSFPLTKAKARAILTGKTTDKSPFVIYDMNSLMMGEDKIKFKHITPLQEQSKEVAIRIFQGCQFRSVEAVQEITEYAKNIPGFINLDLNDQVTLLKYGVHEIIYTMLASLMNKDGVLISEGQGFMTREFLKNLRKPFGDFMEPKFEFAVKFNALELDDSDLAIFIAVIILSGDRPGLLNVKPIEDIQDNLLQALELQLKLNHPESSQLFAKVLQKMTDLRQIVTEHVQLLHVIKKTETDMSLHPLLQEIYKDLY
Briefly: Transactivation of mouse GAL4-fused PPARgamma LBD expressed in African green monkey COS7 cells co-expressing 5Gal4 pGL3 TK Luc after overnight incubation by luciferase reporter gene assay.

In series [5] the test system is Rattus norvegicus. Kind of series: Toxicity in Sprague-Dawley rat assessed as effect on plasma volume at 100 to 1000 mg/kg for 4 weeks by evans blue dye based assay. In kind it is organism-based. Particulars: in vivo, 672 h. In outline: (§2)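 Sprague-Dawley rats were treated at 100 and 1000 mg/kg. Hematocrit and plasma volume were measured after 4 weeks and heart weight after 6 weeks. Analysis was one-way ANOVA with Dunnett's test versus control.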

Series [6] deals with T1, Peroxisome proliferator-activated receptor gamma. The source holds these as a separate data set.
Series [7] concerns Mus musculus. Kind of series: Antidiabetic activity in C57BL/Ks mouse model of diabetic dyslipidemia assessed as decrease in plasma glucose level administered via oral gavage qd for 5 days measured 4 hrs post last dose. It counts as functional. In outline:
as §1

Series [8] has as its target T1, Peroxisome proliferator-activated receptor gamma. The source holds these as a separate data set.
Series [9] deals with Mus musculus. Briefly: Reduction in plasma triglyceride level in C57Bl6/J mouse model of CCl4-induced liver fibrosis at 3 to 30 mg/kg, po qd for 3 weeks. It counts as functional, organism-based. In outline:
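CCl4-induced liver fibrosis mice were dosed orally once daily at 3, 10 or 30 mg/kg for 3 weeks. Controls were CCl4-vehicle, vehicle oil and saline-injected groups. Liver collagen was scored by picrosirius red staining of histological sections. Plasma triglycerides and adiponectin were also measured. Analysis was one-way ANOVA with Dunnett's test.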

In series [10] the target is T1, Peroxisome proliferator-activated receptor gamma. Kind of series: Transactivation of recombinant GST-tagged PPARgamma (unknown origin) expressed in Escherichia coli assessed as N-terminal biotin-labeled LCOR (39 to 63 residues) co-activator recruitment by TR-FRET assay. Background: Time-resolved FRET reads energy transfer from a long-lived donor to a nearby acceptor.

The subject of series [11] is Rattus norvegicus. Briefly: Toxicity in Sprague-Dawley rat assessed as reduction in hematocrit level at 100 to 1000 mg/kg for 4 weeks. In kind it is organism-based. Particulars: in vivo, 672 h. Summed up: as §2
Series [12] concerns the target T3, Peroxisome proliferator-activated receptor delta (Mus musculus, UniProt P35396).
T3 sequence (P35396 whole entry): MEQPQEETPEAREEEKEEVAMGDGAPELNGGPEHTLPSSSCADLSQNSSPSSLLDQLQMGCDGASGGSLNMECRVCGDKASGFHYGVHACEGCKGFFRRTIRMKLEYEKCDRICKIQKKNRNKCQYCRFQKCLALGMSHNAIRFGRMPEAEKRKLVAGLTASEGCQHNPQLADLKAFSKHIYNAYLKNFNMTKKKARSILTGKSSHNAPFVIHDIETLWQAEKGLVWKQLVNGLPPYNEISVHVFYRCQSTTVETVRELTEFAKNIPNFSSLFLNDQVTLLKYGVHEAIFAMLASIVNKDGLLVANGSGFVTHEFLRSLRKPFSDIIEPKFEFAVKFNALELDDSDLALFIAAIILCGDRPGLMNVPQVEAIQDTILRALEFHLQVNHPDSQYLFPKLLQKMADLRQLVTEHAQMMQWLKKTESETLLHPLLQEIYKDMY
Kind of series: Transactivation of mouse GAL4-fused PPARdelta LBD expressed in African green monkey COS7 cells co-expressing 5Gal4 pGL3 TK Luc after overnight incubation by luciferase reporter gene assay. It counts as cell-based. Background: In a reporter assay the amount or activity of a reporter protein is the signal.

For series [13], the target named is T1, Peroxisome proliferator-activated receptor gamma. This is another data set of the same source.
Series [14] shares this target. This is another data set of the same source.

Activity calls are given as the source filed them. The calls are words filed in the database; no cut-off is given here.

As for `O=C(O)CCc1cc2cc(Cl)ccc2n1S(=O)(=O)c1ccccc1`, the outcome with Mus musculus [1] was inactive. Also, in the series on Mus musculus [2], the result was Active.
On to `O=C(O)CCCc1cc2cc(Cl)ccc2n1S(=O)(=O)c1ccc2ncsc2c1` [LANIFIBRANOR], for which the EC50 (in general, the concentration giving half of the maximal effect) in series [3] is 1480 nM; in series [4] it was 202 nM; in series [6] it was 3410 nM; in series [8] it was 1140 nM; in series [10] it was 727 nM; in series [12] it was 1560 nM. Moreover, the figures for the EC50 in series [13] and in series [14] were 3210 nM and 4100 nM, respectively. Besides, the Activity result in the series with Rattus norvegicus [5] is “Non-Toxic”; with Mus musculus [7], “Dose-dependent effect”; in the series with Rattus norvegicus [11] it was “Non-Toxic”. Besides, the result with Mus musculus [9] was Active.
